Assay results reported in ChEMBL document CHEMBL1146282, “Novel beta-lactam derivatives: potent and selective inhibitors of the chymotrypsin-like activity of the human 20S proteasome” (Bioorg Med Chem Lett, 2007).
Activity calls are given as the source filed them. The rule behind the calls is not given here.

Tests used:
[1] = Inhibition of trypsin-like activity of human 20S proteasome
How it was run: (§1)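 Human 20S proteasome purified in-house from blood, assayed in vitro with fluorogenic AMC peptides: Suc-Leu-Leu-Val-Tyr-AMC (chymotrypsin-like), Boc-Leu-Arg-Arg-AMC (trypsin-like), Z-Leu-Leu-Glu-AMC (post-glutamyl-peptide hydrolytic-like). Hydrolysis followed by fluorescence rise (ex 355/em 460 nm). IC50 taken from initial linear rates, as inhibitor concentration halving the proteasome-catalysed hydrolysis rate.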

[2] = species on record: Homo sapiens; assay: Inhibition of calpain at 25 uM
[3] = species on record: Homo sapiens; assay: Selectivity for chymotrypsin-like activity of human 20S proteasome over trypsin-like activity of human 20S proteasome
[4] = Inhibition of chymotrypsin-like activity of human 20S proteasome; how it was run: as §1
[5] = species on record: Homo sapiens; assay: Inhibition of thrombin at 25 uM
[6] = species on record: Homo sapiens; assay: Selectivity for chymotrypsin-like activity of human 20S proteasome over post-glutamyl-peptide hydrolytic activity of human 20S proteasome
[7] = Inhibition of post-glutamyl-peptide hydrolytic activity of human 20S proteasome; how it was run: as §1
[8] = tested on: MDA-MB-435; assay: Antiproliferative activity against human MDA-MB-435 cells by MTT assay; assay type: functional, cell-based
How it was run: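 MDA-MB-435 human breast carcinoma cells grown in MEM with 10% FCS, penicillin/streptomycin, 4 mM L-glutamine, 1 mM sodium pyruvate, non-essential amino acids and 20 mM Hepes. Compound exposure for 24, 48 or 72 h. Proliferation read by MTT-based CellTiter96 assay.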

[9] = species on record: Homo sapiens; assay: Inhibition of chymotrypsin at 25 uM

SMILES | IC50 [1] | Activity [2] | Ratio [3] | IC50 [4] | Activity [5] | Ratio [6] | IC50 [7] | IC50 [8] | Activity [9]
COc1ccc(C[C@H](NC(=O)Cc2cccc(Oc3ccccc3)c2)C(=O)N[C@H](C(=O)N[C@@]2(Cc3ccccc3)CNC2=O)C(C)(C)C)c(OC)c1OC | – | – | – | 280 nM | – | – | – | – | –
CC(C)C[C@]1(NC(=O)[C@@H](NC(=O)[C@H](Cc2ccccc2)NC(=O)Cc2cccc(Oc3ccccc3)c2)C(C)C)CNC1=O | – | – | – | 38000 nM | – | – | – | – | –
CC(C)C[C@@]1(NC(=O)[C@@H](NC(=O)[C@H](Cc2ccccc2)NC(=O)Cc2cccc(Oc3ccccc3)c2)C(C)C)CNC1=O | – | inactive | 350 | 20 nM | inactive | > 350 | > 20000 nM | 1200 nM | inactive
COc1ccc(C[C@H](NC(=O)Cc2cccc(Oc3ccccc3)c2)C(=O)N[C@@H](C(=O)N[C@@]2(Cc3ccccc3)CNC2=O)C(C)(C)C)c(OC)c1OC | – | – | – | 4 nM | – | – | – | – | –
COc1ccc(C[C@H](NC(=O)Cc2cccc(Oc3ccccc3)c2)C(=O)N[C@H](C(=O)N[C@@]2(CC(C)C)CNC2=O)C(C)C)c(OC)c1OC | – | – | – | 1300 nM | – | – | – | – | –

Second part, the compound after the results:

IC50 [1] | Activity [2] | Ratio [3] | IC50 [4] | Activity [5] | Ratio [6] | IC50 [7] | IC50 [8] | Activity [9] | SMILES
19000 nM | inactive | 350 | 1.4 nM | inactive | > 350 | > 20000 nM | 32 nM | inactive | COc1ccc(C[C@H](NC(=O)Cc2cccc(Oc3ccccc3)c2)C(=O)N[C@H](C(=O)N[C@]2(Cc3ccccc3)CNC2=O)C(C)C)c(OC)c1OC
– | – | – | 5 nM | – | – | – | – | – | COc1ccc(C[C@H](NC(=O)OCc2ccccc2)C(=O)N[C@H](C(=O)N[C@]2(Cc3ccccc3)CNC2=O)C(C)C)c(OC)c1OC
– | – | – | 170 nM | – | – | – | – | – | COc1ccc(C[C@H](NC(=O)Cc2cccc(Oc3ccccc3)c2)C(=O)N[C@H](C(=O)N[C@@]2(Cc3ccccc3)CNC2=O)C(C)C)c(OC)c1OC
– | – | – | 1400 nM | – | – | – | – | – | COc1ccc(C[C@H](NC(=O)OCc2ccccc2)C(=O)N[C@H](C(=O)N[C@@]2(Cc3ccccc3)CNC2=O)C(C)C)c(OC)c1OC
1100 nM | inactive | 350 | 2.5 nM | inactive | > 350 | > 100000 nM | 34 nM | inactive | COc1ccc(C[C@H](NC(=O)Cc2cccc(Oc3ccccc3)c2)C(=O)N[C@H](C(=O)N[C@]2(CC(C)C)CNC2=O)C(C)C)c(OC)c1OC
